Data set [1] concerns MCF7. Description: Antiproliferative activity against human p53+/- MCF7 cells after 48 hrs by SRB assay. In kind it is functional. As to conditions: MCF7, 48 h. A digest of the protocol:
(§1)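 Cells (5000–10,000/well) preincubated 24 h at 37 °C, 5% CO2; MCF10A kept in mammary epithelial basal medium with MEGM supplements. Seven concentrations from 2–10-fold serial dilutions, with ≤0.1% DMSO vehicle control, were given for 48 h. Cells were TCA-fixed (10% final), then stained with 0.4% SRB. Dye was solubilized in 10 mM Tris base and read at 515–564 nm. GI50 came from variable-slope sigmoidal fits, triplicates, ≥2 experiments.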

A short description of data set [2]: Antiproliferative activity against human MCF10A cells after 48 hrs by SRB assay. It counts as cell-based, MCF-10A. A digest of the protocol:
as §1
On the technique in general: In SRB staining, fixed cells bind dye roughly in proportion to their protein.

In data set [3] the test system is MDA-MB-231. Put plainly: Antiproliferative activity against human p53, pRB mutant and estrogen receptor deficient MDA-MB-231 cells after 48 hrs by SRB assay. In kind it is functional. The following applies: MDA-MB-231, 48 h. The essentials: as §1
Data set [4] relates to MCF7. Put plainly: Ratio of compound GI50 to cisplatin GI50 for human p53+/- MCF7 cells after 48 hrs by SRB assay. In kind it is functional.
In data set [5] the test system is MCF7. Put plainly: Ratio of GI50 for human MCF10A cells to GI50 for human p53+/- MCF7 cells.
In data set [6] the test system is MDA-MB-231. Description: Ratio of compound GI50 to cisplatin GI50 for human p53, pRB mutant and estrogen receptor deficient MDA-MB-231 cells after 48 hrs by SRB assay. It counts as functional.
In data set [7] the test system is MDA-MB-231. Description: Ratio of GI50 for human MCF10A cells to GI50 for human p53, pRB mutant and estrogen receptor deficient MDA-MB-231 cells.

Data on 27 compounds can be found in ChEMBL document CHEMBL1240425, “Design and synthesis of chloroquine analogs with anti-breast cancer property” (Eur J Med Chem, 2010).

Each structure is given as a SMILES string.

Consider `Clc1ccc2c(NCCCN3CCCC3)ccnc2c1`, for which the GI50 (usually the concentration that inhibits growth by half) is 21.4 µM in the data set on MCF7 [1] and 29.8 µM in the data set on MDA-MB-231 [3]. Besides, growth in data set [2] was halved (GI50 at 48 h) at 45.8 µM.
As to `Clc1ccc2c(NCCCN3CCOCC3)ccnc2c1`, the GI50 amounted to 17.2 µM with MCF7 [1] and 40.2 µM in the data set on MDA-MB-231 [3]. This compound registered a GI50 at 48 h in data set [2] of 86.5 µM.
In the case of `CN1CCN(CCCNc2ccnc3cc(Cl)ccc23)CC1`, the GI50 in the data set on MCF7 [1] worked out at 17.1 µM; with MDA-MB-231 [3] it was 19.1 µM. In addition, the 50% growth inhibitory concentration (GI50) at 48 h in data set [2] was 16.7 µM.
For `Clc1ccc2c(NCCCN3CCN(c4ccccc4)CC3)ccnc2c1`, in that order: 12.8 µM, 15.9 µM and 12.6 µM.
The matching figures for `Clc1ccc2c(NCCCN3CCN(c4ccnc5cc(Cl)ccc45)CC3)ccnc2c1`: 5.42 µM, 7.52 µM and 8.72 µM.
Consider `FC(F)(F)c1ccc2c(N3CCN(CCCNc4ccnc5cc(Cl)ccc45)CC3)ccnc2c1`, for which the GI50 in the data set with MCF7 [1] is 4.99 µM; in the data set with MDA-MB-231 [3] it was 6.33 µM. Moreover, the RatioGI50 in the data set on MCF7 [4] is reported as 5.16; in the data set with MCF7 [5], 2.58; with MDA-MB-231 [6], 3.7; in the data set with MDA-MB-231 [7], 2.03. The same compound registered a GI50 at 48 h in data set [2] of 12.9 µM.
As for `O=C1C(=O)N(CCCNc2ccnc3cc(Cl)ccc23)c2ccccc21`, the GI50 was found to be 23.5 µM with MCF7 [1] and 47.6 µM with MDA-MB-231 [3]. Moreover, the GI50 at 48 h in data set [2] came out at 35.9 µM.
As to `O=C1C(=O)N(CCCNc2ccnc3cc(Cl)ccc23)c2cccc(Cl)c21`, the figures for the concentration for 50% growth inhibition (GI50) in the data set with MCF7 [1] and with MDA-MB-231 [3] were 46.7 µM and 55.6 µM, respectively. The same compound had a GI50 at 48 h in data set [2] of 84.8 µM.
The matching figures for `O=C1C(=O)N(CCCNc2ccnc3cc(Cl)ccc23)c2cccc(Br)c21`: 6.57 µM, 16.8 µM and 20.8 µM.
As for `O=C1C(=O)N(CCCNc2ccnc3cc(Cl)ccc23)c2cc(Cl)ccc21`, the results for the GI50 in the data set with MCF7 [1] and with MDA-MB-231 [3] were 7.36 µM and 15.8 µM, respectively. The same compound yielded a GI50 at 48 h in data set [2] of 6.88 µM.
Regarding `O=C1C(=O)N(CCCNc2ccnc3cc(Cl)ccc23)c2cc(Br)ccc21`, the GI50 in the data set with MCF7 [1] was 16.6 µM; with MDA-MB-231 [3], 35 µM. Further, in data set [2], growth was halved (GI50 at 48 h) at 19.9 µM.
The matching figures for `FC(F)(F)c1ccc2c(NCCCN3CCCC3)ccnc2c1`: 36.8 µM, 70.4 µM and 58.6 µM.
In the case of `FC(F)(F)c1ccc2c(NCCCN3CCCCC3)ccnc2c1`, the figures for the 50% growth inhibitory concentration (GI50) with MCF7 [1] and with MDA-MB-231 [3] were 32.6 µM and 38.6 µM, respectively. The compound further returned a GI50 at 48 h in data set [2] of 48.8 µM.
Regarding `FC(F)(F)c1ccc2c(NCCCN3CCOCC3)ccnc2c1`, the GI50 was 38.8 µM in the data set on MCF7 [1] and 79.8 µM in the data set with MDA-MB-231 [3]. The compound also had a GI50 at 48 h in data set [2] of 26.5 µM.
For `CN1CCN(CCCNc2ccnc3cc(C(F)(F)F)ccc23)CC1`, in that order: 30.8 µM, 43.3 µM and 51.7 µM.
For `FC(F)(F)c1ccc2c(NCCCN3CCN(c4ccccc4)CC3)ccnc2c1`, in that order: 8.75 µM, 9.9 µM and 19.8 µM.
For `FC(F)(F)c1ccc2c(NCCCN3CCN(c4ccnc5cc(Cl)ccc45)CC3)ccnc2c1`, the figures for the GI50 in the data set on MCF7 [1] and in the data set on MDA-MB-231 [3] were 4.6 µM and 4.31 µM, respectively. The RatioGI50 with MCF7 [5] came out at 1.92; in the data set with MDA-MB-231 [7], 2.05. In addition, in data set [2], the 50% growth inhibitory concentration (GI50) at 48 h amounted to 8.84 µM.
Turning to `FC(F)(F)c1ccc2c(NCCCN3CCN(c4ccnc5cc(C(F)(F)F)ccc45)CC3)ccnc2c1`, the GI50 in the data set on MCF7 [1] came to 17.2 µM; in the data set with MDA-MB-231 [3], 25.7 µM. Besides, the GI50 at 48 h in data set [2] is 30 µM.
For `O=C1C(=O)N(CCCNc2ccnc3cc(C(F)(F)F)ccc23)c2ccccc21`, in that order: 45.3 µM, 54.1 µM and 46.8 µM.
On to `O=C1C(=O)N(CCCNc2ccnc3cc(C(F)(F)F)ccc23)c2cccc(Cl)c21`, for which the GI50 is 18.8 µM with MCF7 [1] and 50.2 µM in the data set with MDA-MB-231 [3]. Moreover, in data set [2], the GI50 at 48 h was 20.2 µM.
Regarding `O=C1C(=O)N(CCCNc2ccnc3cc(C(F)(F)F)ccc23)c2cccc(Br)c21`, the figures for the GI50 in the data set on MCF7 [1] and in the data set on MDA-MB-231 [3] were 34.4 µM and 49.4 µM, respectively. This compound also returned a GI50 at 48 h in data set [2] of 33.7 µM.
Turning to `O=C1C(=O)N(CCCNc2ccnc3cc(C(F)(F)F)ccc23)c2cc(Cl)ccc21`, the results for the GI50 in the data set with MCF7 [1] and in the data set on MDA-MB-231 [3] were 14.3 µM and 17.4 µM, respectively. In data set [2], it took 25.2 µM to inhibit growth by half (GI50 at 48 h).
For the compound `O=C1C(=O)N(CCCNc2ccnc3cc(C(F)(F)F)ccc23)c2cc(Br)ccc21`, the GI50 was found to be 7.98 µM with MCF7 [1] and 18.9 µM in the data set on MDA-MB-231 [3]. Besides, in data set [2], the 50% growth inhibitory concentration (GI50) at 48 h came to 14.6 µM.
Consider `CCN(CC)CCCNc1ccnc2cc(Cl)ccc12`, for which the GI50 was 17.9 µM in the data set on MCF7 [1] and 27.8 µM in the data set on MDA-MB-231 [3]. In data set [2], halving of growth (GI50 at 48 h) required 65.3 µM.
For `Clc1ccc2c(NCCCN3CCCCC3)ccnc2c1`, in that order: 17.7 µM, 38 µM and 47.8 µM.
For `CCN(CC)CCCNc1ccnc2cc(C(F)(F)F)ccc12`, in that order: 20.6 µM, 57.1 µM and 45.8 µM.
In data set [2], `CCN(CC)CCCC(C)Nc1ccnc2cc(Cl)ccc12` (stereo not given) [CHLOROQUINE] registered a GI50 at 48 h of 81.3 µM.
